ChEMBL document CHEMBL3244254, “Hypolipidemic activity of 5-aryl-3-methylvaleric acid derivatives” (J Med Chem, 1977)
pIC50: −log10 of the molar value.

Tests used:
[1] = target: T1, 3-hydroxy-3-methylglutaryl-coenzyme A reductase (Rattus norvegicus, UniProt P51639); assay: Inhibition of HMG-coA reductase in CD rat liver microsomal-cytosol fraction assessed as inhibition of total lipid synthesis using [2-14C]acetate as substrate after 90 mins by scintillation counting analysis
T1 sequence (P51639 whole entry): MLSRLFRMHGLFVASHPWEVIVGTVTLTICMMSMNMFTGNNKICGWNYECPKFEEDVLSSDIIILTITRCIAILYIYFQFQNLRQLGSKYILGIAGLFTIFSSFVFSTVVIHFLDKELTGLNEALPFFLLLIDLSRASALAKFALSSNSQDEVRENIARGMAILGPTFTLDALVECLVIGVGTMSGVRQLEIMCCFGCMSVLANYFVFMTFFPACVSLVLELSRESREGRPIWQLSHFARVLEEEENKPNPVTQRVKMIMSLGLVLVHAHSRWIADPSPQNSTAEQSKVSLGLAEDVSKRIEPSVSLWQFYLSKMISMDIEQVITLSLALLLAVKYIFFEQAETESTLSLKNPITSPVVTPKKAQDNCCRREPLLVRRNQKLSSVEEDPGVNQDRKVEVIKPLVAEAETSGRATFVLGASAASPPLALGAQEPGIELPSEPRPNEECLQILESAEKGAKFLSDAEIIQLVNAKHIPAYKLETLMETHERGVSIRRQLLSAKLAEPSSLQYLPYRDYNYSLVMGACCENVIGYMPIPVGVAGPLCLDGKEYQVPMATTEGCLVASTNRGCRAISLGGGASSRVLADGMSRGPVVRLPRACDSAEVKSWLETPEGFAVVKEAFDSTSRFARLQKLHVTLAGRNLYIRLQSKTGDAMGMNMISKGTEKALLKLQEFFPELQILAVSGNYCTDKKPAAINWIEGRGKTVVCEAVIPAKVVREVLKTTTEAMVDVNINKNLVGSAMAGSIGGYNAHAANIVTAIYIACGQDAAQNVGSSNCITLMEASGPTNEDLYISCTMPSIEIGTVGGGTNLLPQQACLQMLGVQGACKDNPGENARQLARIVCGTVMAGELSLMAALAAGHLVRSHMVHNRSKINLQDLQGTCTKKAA
Method in brief: (§1)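 Male CD rats, 150–200 g, housed singly 5 days on chow with 2% DEAE-cellulose, killed by cervical dislocation. Liver microsomal-cytosol fraction as enzyme source, [2-14C]acetate substrate, 90 min at 37 °C. Compounds added in Me2SO, at least four concentrations, duplicates. Lipid extract counted by scintillation (dpm). Heat-inactivated fraction corrects for nonenzymatic incorporation. Fractions are total lipid, nonsaponifiable lipid and fatty acid. IC50 is molar concentration giving 50% inhibition.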

[2] = target: T1, 3-hydroxy-3-methylglutaryl-coenzyme A reductase; assay: Inhibition of HMG-coA reductase in CD rat liver microsomal-cytosol fraction assessed as inhibition of nonsaponifiable lipid synthesis using [2-14C]acetate as substrate after 90 mins by scintillation counting analysis; method in brief: as §1
Rattus norvegicus [3] = assay: Hypolipidemic activity in intact normal CD rat assessed as reduction in serum cholesterol level at 0.45 mmol/kg/day administered through diet for 5 days measured on day 6; format: functional
Method in brief: (§2)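 Male CD rats, 300–380 g, housed in pairs, 12-h light/dark, free access to food and water. Test agent mixed into ground chow at 0.2%; controls got plain ground chow; 8 rats per group. Body weight and group food intake recorded. Fed 5 days, anesthetized on day 6, blood collected, serum total cholesterol or triglyceride measured. Expressed as % reduction vs concurrent controls, Student's t test p ≤ 0.05.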

Rattus norvegicus [4] = assay: Hypolipidemic activity in intact normal CD rat assessed as reduction in serum triglyceride level at 0.45 mmol/kg/day administered through diet for 5 days measured on day 6; format: functional; method in brief: as §2
Rattus norvegicus [5] = assay: Hypolipidemic activity in intact normal CD rat assessed as reduction in serum cholesterol level at 0.43 mmol/kg/day administered through diet for 5 days measured on day 6; format: functional; method in brief: as §2
Rattus norvegicus [6] = assay: Hypolipidemic activity in intact normal CD rat assessed as reduction in serum triglyceride level at 0.43 mmol/kg/day administered through diet for 5 days measured on day 6; format: functional; method in brief: as §2
Rattus norvegicus [7] = assay: Hypolipidemic activity in intact normal CD rat assessed as reduction in serum cholesterol level at 0.40 mmol/kg/day administered through diet for 5 days measured on day 6; format: functional; method in brief: as §2
Rattus norvegicus [8] = assay: Hypolipidemic activity in intact normal CD rat assessed as reduction in serum triglyceride level at 0.40 mmol/kg/day administered through diet for 5 days measured on day 6; format: functional; method in brief: as §2
Rattus norvegicus [9] = assay: Hypolipidemic activity in intact normal CD rat assessed as reduction in serum cholesterol level at 0.38 mmol/kg/day administered through diet for 5 days measured on day 6; format: functional; method in brief: as §2
Rattus norvegicus [10] = assay: Hypolipidemic activity in intact normal CD rat assessed as reduction in serum triglyceride level at 0.38 mmol/kg/day administered through diet for 5 days measured on day 6; format: functional; method in brief: as §2
Rattus norvegicus [11] = assay: Hypolipidemic activity in intact normal CD rat assessed as reduction in serum cholesterol level at 0.41 mmol/kg/day administered through diet for 5 days measured on day 6; format: functional; method in brief: as §2
Rattus norvegicus [12] = assay: Hypolipidemic activity in intact normal CD rat assessed as reduction in serum triglyceride level at 0.41 mmol/kg/day administered through diet for 5 days measured on day 6; format: functional; method in brief: as §2
Rattus norvegicus [13] = assay: Hypolipidemic activity in intact normal CD rat assessed as reduction in serum cholesterol level at 0.39 mmol/kg/day administered through diet for 5 days measured on day 6; format: functional; method in brief: as §2
Rattus norvegicus [14] = assay: Hypolipidemic activity in intact normal CD rat assessed as reduction in serum triglyceride level at 0.39 mmol/kg/day administered through diet for 5 days measured on day 6; format: functional; method in brief: as §2
Rattus norvegicus [15] = assay: Hypolipidemic activity in intact normal CD rat assessed as reduction in serum cholesterol level at 0.42 mmol/kg/day administered through diet for 5 days measured on day 6; format: functional; method in brief: as §2
Rattus norvegicus [16] = assay: Hypolipidemic activity in intact normal CD rat assessed as reduction in serum triglyceride level at 0.42 mmol/kg/day administered through diet for 5 days measured on day 6; format: functional; method in brief: as §2
Rattus norvegicus [17] = assay: Hypolipidemic activity in intact normal CD rat assessed as reduction in serum cholesterol level at 0.36 mmol/kg/day administered through diet for 5 days measured on day 6; format: functional; method in brief: as §2
Rattus norvegicus [18] = assay: Hypolipidemic activity in intact normal CD rat assessed as reduction in serum triglyceride level at 0.36 mmol/kg/day administered through diet for 5 days measured on day 6; format: functional; method in brief: as §2
Rattus norvegicus [19] = assay: Hypolipidemic activity in intact normal CD rat assessed as reduction in serum cholesterol level at 0.51 mmol/kg/day administered through diet for 5 days measured on day 6; format: functional; method in brief: as §2
Rattus norvegicus [20] = assay: Hypolipidemic activity in intact normal CD rat assessed as reduction in serum triglyceride level at 0.51 mmol/kg/day administered through diet for 5 days measured on day 6; format: functional; method in brief: as §2

Structure (SMILES) | pIC50 [1] | pIC50 [2] | also measured
CC(CCc1ccc(-c2ccccc2)cc1)CC(=O)O (stereo unspecified) | 4.70 | 5.70 | inhibition in vivo at 450 µmol/kg (Rattus norvegicus [3]): 16%; inhibition in vivo at 450 µmol/kg (Rattus norvegicus [4]): 26%
CC(CC(=O)O)CC(=O)c1ccc(Oc2ccccc2)cc1 (stereo unspecified) | 3.07 | 3.54 | inhibition in vivo at 400 µmol/kg (Rattus norvegicus [7]): 16%; inhibition in vivo at 400 µmol/kg (Rattus norvegicus [8]): ≥ 36%
CC(CCc1ccc(S(=O)(=O)c2ccccc2)cc1)CC(=O)O (stereo unspecified) | 4.15 | 4.40 | inhibition in vivo at 360 µmol/kg (Rattus norvegicus [17]): 45%; inhibition in vivo at 360 µmol/kg (Rattus norvegicus [18]): 60%
CC(CCc1ccc2sc3ccccc3c2c1)CC(=O)O (stereo unspecified) | 3.72 | 4.15 | inhibition in vivo at 430 µmol/kg (Rattus norvegicus [5]): 0%; inhibition in vivo at 430 µmol/kg (Rattus norvegicus [6]): ≥ 36%
CC(CCc1ccc2c(c1)-c1ccccc1S2(=O)=O)CC(=O)O (stereo unspecified) | 4.30 | 4.10 | inhibition in vivo at 360 µmol/kg (Rattus norvegicus [17]): 16%; inhibition in vivo at 360 µmol/kg (Rattus norvegicus [18]): ≥ 36%
CC(C)(Oc1ccc(Cl)cc1)C(=O)O | 3.20 | 3.07 | inhibition in vivo at 510 µmol/kg (Rattus norvegicus [19]): 26%; inhibition in vivo at 510 µmol/kg (Rattus norvegicus [20]): 26%

More lines, in order of rising pIC50 [1], values ahead:

pIC50 [1] | pIC50 [2] | Structure (SMILES) | also measured
3.09 | 3.44 | CC(CCc1ccc2oc3ccccc3c2c1)CC(=O)O (stereo unspecified) | inhibition in vivo at 430 µmol/kg (Rattus norvegicus [5]): 26%; inhibition in vivo at 430 µmol/kg (Rattus norvegicus [6]): ≥ 36%
3.24 | 3.62 | CC(CC(=O)O)CC(=O)c1ccc(Sc2ccccc2)cc1 (stereo unspecified) | inhibition in vivo at 380 µmol/kg (Rattus norvegicus [9]): 16%; inhibition in vivo at 380 µmol/kg (Rattus norvegicus [10]): ≥ 36%
3.51 | 3.80 | CC(CC(=O)O)CC(=O)c1ccc2sc3ccccc3c2c1 (stereo unspecified) | inhibition in vivo at 380 µmol/kg (Rattus norvegicus [9]): 16%; inhibition in vivo at 380 µmol/kg (Rattus norvegicus [10]): 26%
3.59 | 3.96 | CC(CC(=O)O)CC(=O)c1ccc2oc3ccccc3c2c1 (stereo unspecified) | inhibition in vivo at 410 µmol/kg (Rattus norvegicus [11]): 0%; inhibition in vivo at 410 µmol/kg (Rattus norvegicus [12]): 26%
3.74 | 4.15 | CC(CC(=O)O)CC(=O)c1ccc(-c2ccccc2)cc1 (stereo unspecified) | inhibition in vivo at 430 µmol/kg (Rattus norvegicus [5]): 26%; inhibition in vivo at 430 µmol/kg (Rattus norvegicus [6]): 16%
4.22 | 4.52 | CC(CC(=O)O)CC(=O)c1ccc2c(c1)CCc1ccccc1-2 (stereo unspecified) | inhibition in vivo at 390 µmol/kg (Rattus norvegicus [13]): 0%; inhibition in vivo at 390 µmol/kg (Rattus norvegicus [14]): ≥ 36%
4.40 | 4.70 | CC(CCc1ccc(Sc2ccccc2)cc1)CC(=O)O (stereo unspecified) | inhibition in vivo at 400 µmol/kg (Rattus norvegicus [7]): 26%; inhibition in vivo at 400 µmol/kg (Rattus norvegicus [8]): ≥ 36%
4.52 | 4.70 | CC(CCc1ccc(Oc2ccccc2)cc1)CC(=O)O (stereo unspecified) | inhibition in vivo at 420 µmol/kg (Rattus norvegicus [15]): 26%; inhibition in vivo at 420 µmol/kg (Rattus norvegicus [16]): ≥ 36%
